Measurements published in ChEMBL document CHEMBL1777764, “Synthesis and evaluation of 1-(1H-indol-3-yl)ethanamine derivatives as new antibacterial agents” (Bioorg Med Chem, 2011).
Converted amounts (≈) assume the structure as drawn.

What was measured:
Staphylococcus aureus [1] = experiment: Antibacterial activity against Staphylococcus aureus ATCC 9144 after 18 hrs by broth microdilution method; type: functional
Outline: (§1)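 MIC by broth microdilution per ISO 20776-1:2006 and CLSI M07-A8. Inoculum 10^6 cfu/ml in Mueller-Hinton broth with compound serially diluted, final concentrations 2 to 128 ug/ml, duplicate rows, no-drug growth control. Incubation 18 h at 37 °C. MIC taken as lowest concentration giving complete inhibition of visible growth. Each compound tested at least twice.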

Staphylococcus aureus [2] = experiment: Antibacterial activity against Staphylococcus aureus ATCC 29213 after 18 hrs by broth microdilution method; type: functional; outline: as §1
Staphylococcus aureus [3] = experiment: Antibacterial activity against Staphylococcus aureus ATCC 25923 after 18 hrs by broth microdilution method; type: functional; outline: as §1
Staphylococcus aureus [4] = experiment: Antibacterial activity against methicillin-resistant Staphylococcus aureus CIP 65.25 after 18 hrs by broth microdilution method; type: functional
Outline: (§2)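 Broth microdilution following ISO 20776-1:2006 and CLSI M07-A8, in Mueller-Hinton broth. Inoculum was 10^6 cfu/ml, with compound serial dilutions spanning 2 to 128 ug/ml and a compound-free growth control well. Plates were incubated 18 h at 37 °C. MIC was the lowest concentration giving complete inhibition of visible growth. Each compound was tested at least twice.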

Staphylococcus aureus [5] = experiment: Antibacterial activity against vancomycin intermediate Staphylococcus aureus […] after 18 hrs by broth microdilution method; type: functional; outline: as §2
Staphylococcus aureus [6] = experiment: Antibacterial activity against Staphylococcus aureus ATCC 6538 after 18 hrs by broth microdilution method; type: functional; outline: as §1
Staphylococcus aureus [7] = experiment: Antibacterial activity against Staphylococcus aureus CIP 103428 after 18 hrs by broth microdilution method; type: functional; outline: as §1
[8] = tested on: Staphylococcus epidermidis; experiment: Antibacterial activity against Staphylococcus epidermidis CIP 103627 after 18 hrs by broth microdilution method; type: functional; outline: as §1
[9] = tested on: Staphylococcus epidermidis; experiment: Antibacterial activity against Staphylococcus epidermidis CIP 81.55 after 18 hrs by broth microdilution method; type: functional; outline: as §1
Staphylococcus aureus [10] = experiment: Antibacterial activity against Staphylococcus aureus CIP 65.6 after 18 hrs by broth microdilution method; type: functional; outline: as §1
Staphylococcus aureus [11] = experiment: Antibacterial activity against methicillin-resistant Staphylococcus aureus ATCC 33592 after 18 hrs by broth microdilution method; type: functional; outline: as §2
[12] = tested on: Staphylococcus epidermidis; experiment: Antibacterial activity against Staphylococcus epidermidis ATCC 12228 after 18 hrs by broth microdilution method; type: functional; outline: as §1
Escherichia coli = experiment: Antibacterial activity against Escherichia coli ATCC 25922 after 18 hrs by broth microdilution method; type: functional; outline: as §2
MRC5 [13] = experiment: Cytotoxicity against human MRC5 cells at 1 uM; type: cell-based; conditions: mrc5, 1 µM
KB [14] = experiment: Cytotoxicity against human KB cells at 10 uM; type: cell-based
HCT-116 [15] = experiment: Cytotoxicity against human HCT116 cells at 1 uM; type: cell-based; conditions: hct-116, 1 µM
MRC5 [16] = experiment: Cytotoxicity against human MRC5 cells at 10 uM; type: cell-based; conditions: mrc5, 10 µM
KB [17] = experiment: Cytotoxicity against human KB cells at 1 uM; type: cell-based
HCT-116 [18] = experiment: Cytotoxicity against human HCT116 cells at 10 uM; type: cell-based; conditions: hct-116, 10 µM
Klebsiella pneumoniae = experiment: microbe, parasite or virus in culture; conditions: ATCC 35657, 18 h
Acinetobacter baumannii = experiment: microbe, parasite or virus in culture; conditions: ATCC 19606 = CIP 70.34 = JCM 6841, 18 h
Serratia marcescens = experiment: microbe, parasite or virus in culture; conditions: CIP 103551, 18 h
Streptococcus agalactiae = experiment: Antibacterial activity against Streptococcus agalactiae ATCC 12400 after 18 hrs by broth microdilution method; type: functional; conditions: ATCC 12400, 18 h; outline: as §2
Streptococcus pneumoniae [19] = experiment: Antibacterial activity against Streptococcus pneumoniae ATCC 6303 after 18 hrs by broth microdilution method; type: functional; conditions: ATCC 6303, 18 h
Outline: (§3)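 MIC by broth microdilution per ISO 20776-1:2006 and CLSI M07-A8. Inoculum 10^6 cfu/ml in Mueller-Hinton broth […]. Compound serially diluted, final 2 to 128 ug/ml, duplicate rows, no-drug growth control. Read after 18 h at 37 °C as lowest concentration fully inhibiting visible growth. At least two experiments.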

Enterococcus faecalis = experiment: Antibacterial activity against Enterococcus faecalis ATCC 29212 after 18 hrs by broth microdilution method; type: functional; conditions: ATCC 29212, 18 h; outline: as §2
Pseudomonas aeruginosa = experiment: microbe, parasite or virus in culture; conditions: CIP 5933, 18 h
Enterococcus faecium = experiment: Antibacterial activity against Enterococcus faecium CIP 54.32 after 18 hrs by broth microdilution method; type: functional; conditions: CIP 54.32, 18 h; outline: as §2
Streptococcus pyogenes = experiment: Antibacterial activity against Streptococcus pyogenes CIP 104226 after 18 hrs by broth microdilution method; type: functional; conditions: CIP 104226, 18 h; outline: as §2
Streptococcus mitis = experiment: Antibacterial activity against Streptococcus mitis CIP 103335 after 18 hrs by broth microdilution method; type: functional; conditions: CIP 103335, 18 h
Outline: as §2, with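 “broth […].” for “broth.”, “read after” for “incubated”, “with no” for “giving complete inhibition of”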

Streptococcus pneumoniae [20] = experiment: Antibacterial activity against Streptococcus pneumoniae ATCC 49619 after 18 hrs by broth microdilution method; type: functional; conditions: ATCC 49619, 18 h; outline: as §3
Enterobacter cloacae = experiment: microbe, parasite or virus in culture; conditions: ATCC 13047, 18 h

Compound	MIC (Staphylococcus aureus [5])	MIC (Staphylococcus aureus [1]; ATCC 9144, 18 h)	Activity (MRC5 [13])	MIC (Staphylococcus aureus [2]; ATCC 29213, 18 h)	MIC (Staphylococcus aureus [3]; ATCC 25923, 18 h)	MIC (Staphylococcus aureus [6]; ATCC 6538, 18 h)	MIC (Staphylococcus aureus [7]; CIP 103428, 18 h)	MIC ([8]; CIP 103627, 18 h)	Activity (KB [14])	MIC ([9]; CIP 81.55, 18 h)	Activity (HCT-116 [15])	Activity (MRC5 [16])	MIC (Staphylococcus aureus [10]; CIP 65.6, 18 h)	MIC ([12]; ATCC 12228, 18 h)	Activity (KB [17])	Activity (HCT-116 [18])	also measured
GENTAMICIN	> 64 µg/mL	–	–	–	–	–	–	–	–	–	–	–	–	–	–	–	MIC (Staphylococcus aureus [1]): 0.125 µg/mL; MIC (Staphylococcus aureus [2]): 0.125 µg/mL; MIC (Staphylococcus aureus [3]): 0.125 µg/mL; MIC (Staphylococcus aureus [4]): 0.25 µg/mL; MIC (Staphylococcus aureus [6]): 0.125 µg/mL; MIC (Staphylococcus aureus [7]): 0.125 µg/mL; MIC [8]: 0.125 µg/mL; MIC [9]: 0.125 µg/mL; MIC (Staphylococcus aureus [10]): 0.125 µg/mL; MIC (Staphylococcus aureus [11]): 0.25 µg/mL; MIC [12]: 0.125 µg/mL; MIC (Escherichia coli): 1 µg/mL
CC(C)CC(NO)c1c[nH]c2ccccc12 (centres undefined)	–	64 µg/mL (≈ 293 µM)	Non-toxic	64 µg/mL (≈ 293 µM)	64 µg/mL (≈ 293 µM)	64 µg/mL (≈ 293 µM)	64 µg/mL (≈ 293 µM)	32 µg/mL (≈ 147 µM)	Non-toxic	32 µg/mL (≈ 147 µM)	Non-toxic	Non-toxic	64 µg/mL (≈ 293 µM)	32 µg/mL (≈ 147 µM)	Non-toxic	Non-toxic	–
Cl.Cl.NCC(NO)c1c[nH]c2ccc(Br)cc12 (centres undefined)	16 µg/mL	16 µg/mL	Non-toxic	16 µg/mL	16 µg/mL	16 µg/mL	16 µg/mL	8 µg/mL	Non-toxic	8 µg/mL	Non-toxic	Non-toxic	16 µg/mL	8 µg/mL	Non-toxic	Non-toxic	MIC (Klebsiella pneumoniae): 64 µg/mL; MIC (Acinetobacter baumannii): 64 µg/mL; MIC (Serratia marcescens): 64 µg/mL; MIC (Streptococcus agalactiae): 64 µg/mL; MIC (Staphylococcus aureus [4]; CIP 65.25, 18 h): 16 µg/mL; MIC (Streptococcus pneumoniae [19]): 64 µg/mL; MIC (Enterococcus faecalis): 128 µg/mL; MIC (Pseudomonas aeruginosa): 64 µg/mL; MIC (Staphylococcus aureus [11]; ATCC 33592, 18 h): 16 µg/mL; MIC (Enterococcus faecium): 128 µg/mL; MIC (Streptococcus pyogenes): 64 µg/mL; MIC (Streptococcus mitis): 64 µg/mL; MIC (Streptococcus pneumoniae [20]): 64 µg/mL; MIC (Escherichia coli; ATCC 25922, 18 h): 16 µg/mL; MIC (Enterobacter cloacae): 64 µg/mL
